The results in this text go back to ChEMBL document CHEMBL4837261, “Optimization of TopoIV Potency, ADMET Properties, and hERG Inhibition of 5-Amino-1,3-dioxane-Linked Novel Bacterial Topoisomerase Inhibitors: Identification of a Lead with In Vivo Efficacy against MRSA” (J Med Chem, 2021).

For one data set, the target named is CYP1A2 (Homo sapiens, UniProt P05177). Put plainly: Inhibition of CYP1A2 (unknown origin) at 10 uM relative to control. The data set is classed as ADME.
The target of a further data set is Topoisomerase IV (Staphylococcus aureus, UniProt P0C1S7+P0C1U9). Put plainly: Inhibition of Staphylococcus aureus topoisomerase IV decatenation activity using kDNA as substrate by ethidium bromide/bromophenol blue staining based agarose gel electrophoresis analysis. The data set is classed as protein-complex assay.
Another data set relates to Streptococcus pyogenes. The data set is described as follows: Antibacterial activity against Streptococcus pyogenes isolates by CLSI method. It is filed as functional.
Another data set deals with KCNQ1 (Homo sapiens, UniProt P51787). Put plainly: Inhibition of recombinant human KCNQ1 expressed in CHO-K1 cells at 100 uM by automated Qpatch clamp assay relative to control. It is filed as ADME, cell-based. Particulars: CHO-K1 cells expressing recombinant human KCNQ1. On the technique in general: In patch-clamp work, channel activity is measured electrically.
Sequence of KCNQ1 (P51787 whole entry): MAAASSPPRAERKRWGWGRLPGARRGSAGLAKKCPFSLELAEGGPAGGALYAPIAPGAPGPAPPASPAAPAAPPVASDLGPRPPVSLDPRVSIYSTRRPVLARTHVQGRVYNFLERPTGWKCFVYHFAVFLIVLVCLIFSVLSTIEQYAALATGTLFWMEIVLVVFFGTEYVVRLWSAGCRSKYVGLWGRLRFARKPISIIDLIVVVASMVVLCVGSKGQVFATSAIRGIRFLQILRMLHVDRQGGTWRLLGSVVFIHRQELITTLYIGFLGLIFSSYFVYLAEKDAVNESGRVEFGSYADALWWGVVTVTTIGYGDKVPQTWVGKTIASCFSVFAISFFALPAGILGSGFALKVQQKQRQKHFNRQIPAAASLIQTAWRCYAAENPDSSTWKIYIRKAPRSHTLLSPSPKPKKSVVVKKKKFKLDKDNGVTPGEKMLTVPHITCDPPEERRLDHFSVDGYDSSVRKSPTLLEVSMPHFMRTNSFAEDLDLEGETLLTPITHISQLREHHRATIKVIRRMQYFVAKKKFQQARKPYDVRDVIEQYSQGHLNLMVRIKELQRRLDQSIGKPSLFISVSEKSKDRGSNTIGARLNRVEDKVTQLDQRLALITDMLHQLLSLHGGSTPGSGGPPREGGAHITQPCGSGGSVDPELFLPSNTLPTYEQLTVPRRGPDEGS
A further data set deals with hERG (KCNH2) (Homo sapiens, UniProt Q12809). Put plainly: Inhibition of recombinant human ERG expressed in CHO-K1 cells at 100 uM at -80 mV holding potential tail current by automated Qpatch clamp assay relative to control. It is filed as ADME, cell-based. Particulars: CHO-K1 cells expressing recombinant human ERG.
Sequence of hERG (KCNH2) (Q12809 whole entry): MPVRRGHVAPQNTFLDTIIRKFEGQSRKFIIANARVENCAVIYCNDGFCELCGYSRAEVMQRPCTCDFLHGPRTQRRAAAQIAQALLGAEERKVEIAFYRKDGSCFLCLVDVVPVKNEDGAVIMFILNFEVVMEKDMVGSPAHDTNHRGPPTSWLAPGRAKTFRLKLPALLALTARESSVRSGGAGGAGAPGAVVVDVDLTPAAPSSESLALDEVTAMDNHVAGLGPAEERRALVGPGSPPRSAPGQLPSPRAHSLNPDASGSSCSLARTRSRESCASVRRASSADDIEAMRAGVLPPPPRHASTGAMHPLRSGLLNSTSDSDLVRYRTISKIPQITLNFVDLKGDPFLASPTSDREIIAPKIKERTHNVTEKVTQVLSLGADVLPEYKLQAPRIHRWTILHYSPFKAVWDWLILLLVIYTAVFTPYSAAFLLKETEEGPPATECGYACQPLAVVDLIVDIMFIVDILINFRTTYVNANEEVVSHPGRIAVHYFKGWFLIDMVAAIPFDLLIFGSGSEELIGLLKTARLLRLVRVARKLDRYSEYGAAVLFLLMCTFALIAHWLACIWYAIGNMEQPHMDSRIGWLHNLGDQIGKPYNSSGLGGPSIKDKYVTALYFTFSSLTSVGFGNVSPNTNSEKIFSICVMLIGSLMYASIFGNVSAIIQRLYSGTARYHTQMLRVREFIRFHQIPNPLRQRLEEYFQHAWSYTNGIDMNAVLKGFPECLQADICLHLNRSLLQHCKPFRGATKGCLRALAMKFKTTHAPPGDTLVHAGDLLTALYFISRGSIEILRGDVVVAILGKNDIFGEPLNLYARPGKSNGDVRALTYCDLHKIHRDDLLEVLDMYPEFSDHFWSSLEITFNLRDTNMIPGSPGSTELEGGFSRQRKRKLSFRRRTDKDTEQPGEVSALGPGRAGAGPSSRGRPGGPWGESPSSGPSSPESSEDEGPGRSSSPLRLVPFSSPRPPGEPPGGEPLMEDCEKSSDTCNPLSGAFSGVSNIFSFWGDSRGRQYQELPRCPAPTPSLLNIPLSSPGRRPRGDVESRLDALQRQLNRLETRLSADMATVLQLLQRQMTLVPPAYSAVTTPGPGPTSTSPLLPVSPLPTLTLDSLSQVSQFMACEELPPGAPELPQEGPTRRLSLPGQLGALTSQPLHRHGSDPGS
The target in another data set is Nav1.5 (late current) (Homo sapiens, UniProt Q14524). Put plainly: Inhibition of recombinant human Nav1.5 late expressed in human HEK293 cells at 100 uM in presence of ATXII by automated Qpatch clamp assay relative to contro. It is filed as ADME, cell-based. Particulars: HEK293 cells expressing recombinant human Nav1.5.
In data set [1] the target is DNA gyrase (Staphylococcus aureus) (UniProt P0A0K8+P20831). The data set is described as follows: Inhibition of Staphylococcus aureus DNA Gyrase assessed as reduction in supercoiling pBR322 DNA by measuring induction of single strand breaks by ethidium bromide staining based agarose gel electrophoresis. As to conditions: dose 1-100 µM. The data set is classed as protein-complex assay. In short, it runs like this:
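Gyrase-mediated cleavage of negatively supercoiled pBR322 ran for 30 min at 37 °C with compound at 0.5–200 μM. Single- and double-strand break products were quantified from gel lane fluorescence, corrected for differential emission of supercoiled versus linear DNA.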

In another data set the target is Cytochrome P450 2B6 (Homo sapiens, UniProt P20813). Put plainly: Inhibition of CYP2B6 (unknown origin). The data set is classed as ADME.
The target of data set [2] is T1, Kv4.3 (KCND3) (Homo sapiens, UniProt Q9UK17). Put plainly: Inhibition of recombinant human Kv4.3 expressed in human HEK293 cells at 100 uM measured at peak current by automated Qpatch clamp assay relative to control. It is filed as ADME, cell-based. As to conditions: HEK293 cells expressing recombinant human Kv4.3.
T1 sequence (Q9UK17 whole entry): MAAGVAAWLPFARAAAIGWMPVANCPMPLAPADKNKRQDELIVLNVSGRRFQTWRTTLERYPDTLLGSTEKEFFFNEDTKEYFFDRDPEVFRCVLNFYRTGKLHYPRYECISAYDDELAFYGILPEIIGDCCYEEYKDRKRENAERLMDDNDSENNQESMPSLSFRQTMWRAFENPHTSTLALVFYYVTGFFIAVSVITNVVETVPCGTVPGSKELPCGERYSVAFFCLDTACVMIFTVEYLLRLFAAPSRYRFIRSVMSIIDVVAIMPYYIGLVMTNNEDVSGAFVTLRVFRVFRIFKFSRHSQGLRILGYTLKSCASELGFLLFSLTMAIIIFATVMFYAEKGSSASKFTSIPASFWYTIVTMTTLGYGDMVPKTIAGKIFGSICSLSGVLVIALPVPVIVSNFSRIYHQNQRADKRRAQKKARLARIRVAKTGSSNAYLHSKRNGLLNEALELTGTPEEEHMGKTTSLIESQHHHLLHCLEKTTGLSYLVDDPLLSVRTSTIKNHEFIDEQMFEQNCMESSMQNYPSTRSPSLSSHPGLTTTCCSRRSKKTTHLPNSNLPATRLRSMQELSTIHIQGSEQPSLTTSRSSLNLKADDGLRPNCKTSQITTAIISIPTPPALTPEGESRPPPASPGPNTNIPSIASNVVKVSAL
The target in data set [3] is T1, Kv4.3 (KCND3). Put plainly: Inhibition of recombinant human Kv4.3 expressed in human HEK293 cells at 100 uM measured at end current by automated Qpatch clamp assay relative to control. It is filed as ADME, cell-based. As to conditions: HEK293 cells expressing recombinant human Kv4.3.
Data set [4] is described as follows: Cmax in ICR (CD-1) mouse at 50 mg/kg, po measured up to 1440 mins by LC-MS/MS analysis. It is filed as ADME, organism-based. The arrangement: route oral, dose 50 mg/kg, time <=1440. Particulars: in vivo. The method in brief:
(§1)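 Male ICR (CD-1) mice, 22 ± 2 g, given the free base in DMSO/Solutol HS-15/0.9% NaCl (5/5/90, v/v/v), IV at 10 mg/kg or PO at 50 mg/kg; 24 mice per route, three per timepoint. Plasma was taken by cardiac puncture at 3–1440 min (IV) or 10–1440 min (PO), measured by LC-MS/MS, and parameters were derived by noncompartmental analysis.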

The subject of a further data set is Escherichia coli. The data set is described as follows: Antibacterial activity against Escherichia coli isolates by CLSI method. It is filed as functional.
The nature of data set [5]: Oral bioavailability in ICR (CD-1) mouse at 50 mg/kg measured up to 1440 mins by LC-MS/MS analysis. It is filed as ADME, organism-based. Particulars: in vivo. In short, it runs like this: (§2)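 Male ICR (CD-1) mice, 22 ± 2 g, given free base in DMSO/Solutol HS-15/0.9% NaCl (5/5/90) at 50 mg/kg PO or 10 mg/kg IV. Three mice per timepoint, 8 timepoints. Plasma taken by cardiac puncture at 10–1440 min (PO) or 3–1440 min (IV). Measured by LC-MS/MS, with parameters from noncompartmental analysis.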

Data set [6] in a line: AUClast in ICR (CD-1) mouse at 10 mg/kg, iv measured up to 1440 mins by LC-MS/MS analysis. The data set is classed as ADME, organism-based. Particulars: in vivo. Further details: route intravenous, dose 10 mg/kg, time <=1440. The method in brief: as §1
The next data set relates to Enterobacter cloacae. Put plainly: Antibacterial activity against Enterobacter cloacae isolates by CLSI method. The data set is classed as functional.
Data set [7] relates to Staphylococcus aureus. The data set is described as follows: Antibacterial activity against methicillin-resistant Staphylococcus aureus ATCC 33591 infected in iv dosed CD1 mouse model of septicemia assessed as mouse survival at 25 to 50 mg/kg, iv administered 0.5 to 3.5 hrs post injection measured for 7 days relative to control. The data set is classed as functional. As to conditions: dose 25-50 mg/kg; time 7 day.

Data set [8] deals with Staphylococcus aureus. Put plainly: Antibacterial activity against methicillin-resistant Staphylococcus aureus USA300 by CLSI method. The data set is classed as functional.
A further data set deals with CYP2B6 (Homo sapiens, UniProt P20813). Put plainly: Inhibition of CYP2B6 (unknown origin) at 10 uM relative to control. It is filed as ADME.
Data set [9] is described as follows: Clearance in ICR (CD-1) mouse at 10 mg/kg, iv measured up to 1440 mins by LC-MS/MS analysis. It is filed as ADME, organism-based. As to conditions: in vivo. The method in brief:
as §1

In data set [10] the test system is Staphylococcus aureus. Put plainly: Antibacterial activity against methicillin-resistant Staphylococcus aureus ATCC 33591 infected in iv dosed CD1 mouse model of septicemia assessed as mouse survival at 1 to 10 mg/kg, iv administered 0.5 to 3.5 hrs post injection measured for 7 days relative to control. It is filed as functional. As to conditions: dose 1-10 mg/kg, time 7 day. In short, it runs like this: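 Female CD-1 mice (18–20 g), in groups of six, were infected IP with 1.3 × 10^8 CFU MRSA ATCC 33591 suspended in 8% hog gastric mucin (pH 7.5). Compound was given as the methanesulfonate salt in 5% DMSO/water for injection, by IV tail vein at 0.5, 1.5, 2.5 and 3.5 h post infection. Dose levels were 1, 5, 10, 25 and 50 mg/kg/dose. Survival was followed for 7 days against untreated infection controls.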

The target of a further data set is DNA gyrase (Staphylococcus aureus, UniProt P0A0K8+P20831). The data set is described as follows: Inhibition of Staphylococcus aureus Gyrase supercoiling activity assessed as reduction in supercoiling pBR322 DNA by measuring relaxation by bromophenol blue staining based TAE gel method. It is filed as protein-complex assay.
For a further data set, the target named is CYP2C8 (Homo sapiens, UniProt P10632). Put plainly: Inhibition of CYP2C8 (unknown origin) at 10 uM relative to control. The data set is classed as ADME.
Sequence of CYP2C8 (P10632 whole entry): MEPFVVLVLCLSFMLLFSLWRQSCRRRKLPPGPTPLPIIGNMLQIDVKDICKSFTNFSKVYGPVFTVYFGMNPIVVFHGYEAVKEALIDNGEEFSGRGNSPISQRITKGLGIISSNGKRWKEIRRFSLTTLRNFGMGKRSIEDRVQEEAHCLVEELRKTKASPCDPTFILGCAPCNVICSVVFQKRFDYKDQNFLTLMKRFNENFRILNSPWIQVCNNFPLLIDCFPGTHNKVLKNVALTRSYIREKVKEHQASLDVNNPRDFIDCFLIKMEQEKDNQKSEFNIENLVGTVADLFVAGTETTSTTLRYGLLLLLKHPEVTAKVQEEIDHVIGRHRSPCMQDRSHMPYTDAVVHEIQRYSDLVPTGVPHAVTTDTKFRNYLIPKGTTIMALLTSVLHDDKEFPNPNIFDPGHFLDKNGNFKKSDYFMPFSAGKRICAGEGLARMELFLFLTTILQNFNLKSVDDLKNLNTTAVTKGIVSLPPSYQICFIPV
A short description of data set [11]: Tmax in ICR (CD-1) mouse at 50 mg/kg, po measured up to 1440 mins by LC-MS/MS analysis. The data set is classed as ADME, organism-based. Particulars: in vivo. In short, it runs like this: as §2

The structures appear in SMILES notation. ≈ marks a conversion by molar mass, not a printed value.

Sequence of DNA gyrase (Staphylococcus aureus) (P0A0K8 2-644 limits assumed): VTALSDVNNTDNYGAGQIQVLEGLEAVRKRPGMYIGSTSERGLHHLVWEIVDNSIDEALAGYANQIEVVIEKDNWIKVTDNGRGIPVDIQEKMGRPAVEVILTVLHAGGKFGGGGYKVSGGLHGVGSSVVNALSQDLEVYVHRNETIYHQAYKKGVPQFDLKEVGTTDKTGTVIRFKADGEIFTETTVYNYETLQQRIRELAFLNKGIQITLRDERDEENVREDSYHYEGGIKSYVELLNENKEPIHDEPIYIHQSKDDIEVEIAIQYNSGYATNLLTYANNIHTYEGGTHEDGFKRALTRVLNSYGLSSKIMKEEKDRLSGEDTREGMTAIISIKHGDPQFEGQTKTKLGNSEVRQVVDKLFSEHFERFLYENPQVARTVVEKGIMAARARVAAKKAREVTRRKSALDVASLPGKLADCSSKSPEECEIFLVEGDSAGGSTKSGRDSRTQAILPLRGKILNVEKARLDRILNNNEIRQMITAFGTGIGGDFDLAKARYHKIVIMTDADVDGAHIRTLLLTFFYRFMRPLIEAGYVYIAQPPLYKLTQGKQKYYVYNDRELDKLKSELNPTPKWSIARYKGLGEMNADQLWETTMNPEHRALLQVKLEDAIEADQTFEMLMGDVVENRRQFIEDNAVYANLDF
Sequence of DNA gyrase (Staphylococcus aureus) (P20831 whole entry partner): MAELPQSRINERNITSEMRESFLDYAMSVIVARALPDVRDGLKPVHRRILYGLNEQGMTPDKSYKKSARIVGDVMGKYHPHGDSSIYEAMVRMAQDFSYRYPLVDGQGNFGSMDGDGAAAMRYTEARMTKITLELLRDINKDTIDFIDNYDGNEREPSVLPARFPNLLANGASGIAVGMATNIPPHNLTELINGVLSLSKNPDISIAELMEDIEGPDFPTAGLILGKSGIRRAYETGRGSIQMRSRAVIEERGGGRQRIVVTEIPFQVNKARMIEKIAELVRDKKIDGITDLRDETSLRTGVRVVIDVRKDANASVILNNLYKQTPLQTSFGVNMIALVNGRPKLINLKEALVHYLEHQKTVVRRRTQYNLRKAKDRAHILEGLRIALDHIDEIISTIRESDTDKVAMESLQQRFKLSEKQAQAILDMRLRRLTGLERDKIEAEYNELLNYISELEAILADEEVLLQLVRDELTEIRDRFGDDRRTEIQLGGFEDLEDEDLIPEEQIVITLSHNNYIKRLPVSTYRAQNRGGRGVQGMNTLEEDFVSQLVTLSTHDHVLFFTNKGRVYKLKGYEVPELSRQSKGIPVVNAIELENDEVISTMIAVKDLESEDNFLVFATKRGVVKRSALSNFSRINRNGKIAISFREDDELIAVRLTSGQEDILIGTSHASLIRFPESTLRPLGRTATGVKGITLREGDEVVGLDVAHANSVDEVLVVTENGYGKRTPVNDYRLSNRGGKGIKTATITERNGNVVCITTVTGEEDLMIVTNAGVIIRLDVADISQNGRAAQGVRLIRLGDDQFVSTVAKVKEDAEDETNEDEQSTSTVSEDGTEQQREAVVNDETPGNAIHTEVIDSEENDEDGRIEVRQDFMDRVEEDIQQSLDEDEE
Sequence of CYP1A2 (P05177 whole entry): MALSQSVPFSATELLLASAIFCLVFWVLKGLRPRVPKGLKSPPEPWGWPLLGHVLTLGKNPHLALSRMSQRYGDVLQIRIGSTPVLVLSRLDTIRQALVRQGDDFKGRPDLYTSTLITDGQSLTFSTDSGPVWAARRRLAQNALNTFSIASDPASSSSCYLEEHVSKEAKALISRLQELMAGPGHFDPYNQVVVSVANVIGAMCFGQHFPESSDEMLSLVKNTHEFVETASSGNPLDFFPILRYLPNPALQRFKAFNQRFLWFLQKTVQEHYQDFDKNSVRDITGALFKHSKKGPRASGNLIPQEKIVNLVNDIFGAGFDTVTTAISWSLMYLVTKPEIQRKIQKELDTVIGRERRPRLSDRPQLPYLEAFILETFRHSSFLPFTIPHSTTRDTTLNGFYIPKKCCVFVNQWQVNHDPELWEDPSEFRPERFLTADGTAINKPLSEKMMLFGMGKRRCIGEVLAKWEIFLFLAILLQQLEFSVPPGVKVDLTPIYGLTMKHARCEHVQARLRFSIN

By inhibition is commonly meant the change of the read-out against control, counted positive when it falls. In general, IC50 refers to the point on the concentration scale where inhibition reaches its midpoint. One may read the MIC50 as an inhibitory concentration at the 50% level, which refers to growth in some studies and to a panel of isolates in others. High values mean lower susceptibility, low ones higher susceptibility. As a reminder, the Cmax is the maximum level reached in the sampled fluid or tissue. Broadly, the bioavailability is the share of a dose that reaches the circulation, judged against a reference dose that is usually intravenous. A higher bioavailability goes with good availability. In general, AUC(0-t) refers to exposure summed from dosing to a finite time, without extrapolation to infinity. The MIC is the smallest concentration in the dilution series that meets the test's criterion for growth inhibition. Read a high MIC as weaker potency. In general, clearance refers to a measure of how efficiently the substance is removed, as volume per time. Read a low clearance as a low capacity for elimination. As a reminder, the Tmax is the time at which the peak concentration occurs. Consider `COc1ccc2ncc(F)c(C[C@H](O)[C@H]3OC[C@H](NCc4cc5c(nn4)OCCS5)CO3)c2n1`, for which the inhibition at 10 µM against CYP1A2, against CYP2B6 and on CYP2C8 was above 50% each time. Also, the IC50 on Topoisomerase IV was 3.5 µM; against Cytochrome P450 2B6, above 10 µM; at DNA gyrase it was 0.22 µM. The results for the MIC50 with Streptococcus pyogenes, in the data set with Escherichia coli and with Enterobacter cloacae were 0.5 µg/mL (≈ 1.02 µM), above 64 µg/mL and above 64 µg/mL, respectively. The inhibition at 100 µM on KCNQ1, at hERG (KCNH2), at Nav1.5 (late current), on Kv4.3 (KCND3) [2] and on Kv4.3 (KCND3) [3] was below 25% each time. Also, the Activity entry in [1] is “Dose-Dependent Effect”. Further, in data set [4], the Cmax was found to be 7020 ng/mL. Further, the bioavailability in data set [5] was 49%. The AUC(0-t) at 24 h in [6] stood at 2400 ng·h/mL. For the same compound, the Survival with Staphylococcus aureus [7] is listed as 100%; in the data set with Staphylococcus aureus [10] it was above 50%. This compound also displayed an MIC in the data set on Staphylococcus aureus [8] of 0.25 µg/mL (≈ 0.511 µM). Besides, the clearance in data set [9] turned out to be 69 mL/min/kg. The Tmax in [11] was 10.2 min.
